# From ChEMBL document CHEMBL3739276, “Discovery of A-971432, An Orally Bioavailable Selective Sphingosine-1-Phosphate Receptor 5 (S1P5) Agonist for the Potential Treatment of Neurodegenerative Disorders” (J Med Chem, 2015)
# Active and inactive are the calls of the source. No cut-off for these calls is given here.
# Tests used:
# [1] = Plasma concentration in C57BL6J mouse at 0.1 mg/kg, po qd administered for 21 days during spontaneous alteration T-maze assay; type: ADME, organism-based
# Summary of the method: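 Male C57BL/6J mice aged 12 months (n = 20), with 2-month-old mice (n = 11) as young controls. Randomized and blinded. Single daily oral doses (10 mL/kg) for 21 days. On day 21, dosed 225 min before a spontaneous-alternation trial in a gray Plexiglas T-maze. Exposure measured in plasma and brain. One-way ANOVA.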
# [2] = Cmax in CD1 mouse at 10 mg/kg, po; type: ADME, organism-based; set-up: dose 10 mg/kg, route oral; conditions: in vivo
# [3] = Volume of distribution at steady state in beagle dog plasma at 1 mg/kg, iv; type: ADME, organism-based, Canis lupus familiaris; conditions: read-out: Vdss
# Mus musculus [4] = assay: Anticonvulsant activity against CD1 mouse assessed as protection against pentylenetetrazole-induced seizures at 0.3 to 30 mg/kg, po qd; type: functional, organism-based
# Summary of the method: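 Part of a 41-assay multiplexed in vivo screening panel run at Melior Discovery. CD1 mice received 0.3, 3 and 30 mg/kg orally once daily; endpoints were compared with vehicle-treated mice.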
# [5] = AUC in BALB/C mouse plasma at 2 mg/kg, iv; type: ADME, organism-based
# [6] = Volume of distribution at steady state in BALB/C mouse plasma at 2 mg/kg, iv; type: ADME, organism-based; conditions: read-out: Vdss
# [7] = Cmax in BALB/C mouse brain at 2 mg/kg, po; type: ADME, organism-based; set-up: dose 2 mg/kg, route oral
# [8] = Clearance in Sprague-Dawley rat plasma at 1 mg/kg, iv; type: ADME, organism-based
# Rattus norvegicus [9] = assay: Toxicity in female Sprague-Dawley rat assessed as increase in liver weight at 100 mg/kg, po qd measured on day 14; type: organism-based; conditions: in vivo
# Rattus norvegicus [10] = assay: Toxicity in Sprague-Dawley rat assessed as survival at 10 to 100 mg/kg, po qd measured on day 14; type: organism-based; conditions: in vivo
# [11] = Clearance in BALB/C mouse plasma at 2 mg/kg, iv; type: ADME, organism-based
# [12] = Plasma concentration in Sprague-Dawley rat at 30 mg/kg, iv administered for 30 mins; type: ADME, organism-based
# [13] = AUC in beagle dog plasma at 1 mg/kg, po; type: ADME, organism-based, Canis lupus familiaris
# Salmonella typhimurium = assay: Genotoxicity in Salmonella typhimurium by Ames assay; type: toxicity, organism-based; conditions: salmonella enterica subsp. enterica serovar typhimurium
# [14] = target: T1, Sphingosine 1-phosphate receptor 4 (Homo sapiens) (UniProt O95977); assay: Agonist activity at S1P4 receptor (unknown origin) expressed in CHO cell membranes up to 10 uM after 30 mins by GTPgammaS binding assay; type: functional
# T1 sequence (whole entry): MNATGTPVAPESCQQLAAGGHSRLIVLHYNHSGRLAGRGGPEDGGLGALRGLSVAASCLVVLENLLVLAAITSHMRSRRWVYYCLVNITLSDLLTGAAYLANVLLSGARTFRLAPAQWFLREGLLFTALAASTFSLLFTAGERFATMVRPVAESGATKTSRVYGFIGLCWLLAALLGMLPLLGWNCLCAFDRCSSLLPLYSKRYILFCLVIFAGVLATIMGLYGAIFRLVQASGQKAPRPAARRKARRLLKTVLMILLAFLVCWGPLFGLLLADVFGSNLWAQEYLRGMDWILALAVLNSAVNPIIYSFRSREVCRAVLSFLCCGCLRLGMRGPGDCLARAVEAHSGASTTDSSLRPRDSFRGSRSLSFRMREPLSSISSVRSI
# [15] = Half life in beagle dog plasma at 1 mg/kg, po; type: ADME, organism-based, Canis lupus familiaris
# [16] = AUC in Sprague-Dawley rat at 100 mg/kg, po qd measured on day 2 and day 14; type: ADME, organism-based; conditions: in vivo
# Summary of the method: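 Sprague-Dawley rats of both sexes dosed orally once daily for 14 days in a tolerability study; exposure AUC measured on day 2 and day 14.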
# Mus musculus [17] = assay: Toxicity in CD1 mouse assessed as change in body weight at 0.3 to 30 mg/kg, po qd measured over 4 days; type: organism-based; conditions: in vivo, 96 h
# [18] = Tmax in beagle dog plasma at 1 mg/kg, po; type: ADME, organism-based, Canis lupus familiaris
# [19] = target: Sphingosine 1-phosphate receptor 1 (Homo sapiens, UniProt P21453); assay: Agonist activity at S1P1 receptor (unknown origin) expressed in CHO cell membranes up to 10 uM after 30 mins by GTPgammaS binding assay; type: functional
# Sequence of Sphingosine 1-phosphate receptor 1 (P21453 whole entry): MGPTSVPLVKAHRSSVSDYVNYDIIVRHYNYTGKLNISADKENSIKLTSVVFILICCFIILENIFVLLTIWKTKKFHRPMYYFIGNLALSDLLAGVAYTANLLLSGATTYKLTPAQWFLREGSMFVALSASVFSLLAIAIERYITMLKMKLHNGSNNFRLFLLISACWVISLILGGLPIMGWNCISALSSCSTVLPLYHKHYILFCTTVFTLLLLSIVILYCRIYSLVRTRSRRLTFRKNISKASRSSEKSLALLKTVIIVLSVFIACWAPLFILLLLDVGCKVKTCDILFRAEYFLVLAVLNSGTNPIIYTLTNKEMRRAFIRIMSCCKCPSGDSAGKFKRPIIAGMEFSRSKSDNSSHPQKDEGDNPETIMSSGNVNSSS
# Rattus norvegicus [20] = assay: Cardiotoxicity in Sprague-Dawley rat assessed as heamodynamic effects at 10 mg/kg, iv administered for 30 mins; type: toxicity, organism-based; conditions: in vivo, 0.5 h
# Summary of the method: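 Male Sprague-Dawley rats (327-400 g) under Inactin anaesthesia (100 mg/kg ip), with femoral arterial catheters for arterial pressure and heart rate, and a left-ventricular catheter for dP/dt at 50 mmHg. After a 30 min baseline, three sequential 30 min IV infusions of 3, 10 and 30 mg/kg in 20% DMA/40% PG/40% PEG-400. Treated n=4, vehicle n=5; unpaired t tests; plasma sampled after each infusion.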
# [21] = Volume of distribution at steady state in Sprague-Dawley rat plasma at 1 mg/kg, iv; type: ADME, organism-based; conditions: read-out: Vdss
# [22] = Plasma concentration in Sprague-Dawley rat at 10 mg/kg, iv administered for 30 mins; type: ADME, organism-based
compound,measurement,setting,value
O=C(O)C1CN(Cc2ccc(OCc3ccc(Cl)c(Cl)c3)cc2)C1,concentration at 504 h,[1]; in vivo,28.3 ng/g
same,concentration at 504 h,[1]; plasma,41.6 ng/mL
same,Cmax,[2],2500 ng/mL
same,Vd,[3],1.2 L/kg
same,Activity,Mus musculus [4],inactive
same,AUC,[5],8500 ng·h/mL
same,Vd,[6],1.9 L/kg
same,Cmax,[7],43 ng/mL
same,clearance,[8],2.67 mL/min/kg
same,Activity,Rattus norvegicus [9],30%
same,Activity,Rattus norvegicus [10],Non-toxic
same,clearance,[11],4 mL/min/kg
same,concentration at 0.5 h,[12],20300 ng/mL
same,AUC,[13],11000 ng·h/mL
same,Activity,Salmonella typhimurium,Non-toxic
same,Activity,[14],inactive
same,half-life,[15],10 h
same,AUC,[16],670000 ng·h/mL
same,Activity,Mus musculus [17],Non-toxic
same,Tmax,[18],1.5 h
same,Activity,[19],inactive
same,Activity,Rattus norvegicus [20],Non-toxic
same,Vd,[21],1.3 L/kg
same,concentration at 0.5 h,[22],8660 ng/mL
